Broadly, the Ki is a dissociation constant, usually derived from enzyme kinetics or from competition with a known ligand. The term inhibition denotes the change of the read-out against control, counted positive when it falls.

Activity calls are given as the source filed them. The calls are words filed in the database; no cut-off is given here.

Test [1] addresses T1, Retinal dehydrogenase 2 (Gallus gallus, UniProt O93344).
T1 sequence (O93344 whole entry): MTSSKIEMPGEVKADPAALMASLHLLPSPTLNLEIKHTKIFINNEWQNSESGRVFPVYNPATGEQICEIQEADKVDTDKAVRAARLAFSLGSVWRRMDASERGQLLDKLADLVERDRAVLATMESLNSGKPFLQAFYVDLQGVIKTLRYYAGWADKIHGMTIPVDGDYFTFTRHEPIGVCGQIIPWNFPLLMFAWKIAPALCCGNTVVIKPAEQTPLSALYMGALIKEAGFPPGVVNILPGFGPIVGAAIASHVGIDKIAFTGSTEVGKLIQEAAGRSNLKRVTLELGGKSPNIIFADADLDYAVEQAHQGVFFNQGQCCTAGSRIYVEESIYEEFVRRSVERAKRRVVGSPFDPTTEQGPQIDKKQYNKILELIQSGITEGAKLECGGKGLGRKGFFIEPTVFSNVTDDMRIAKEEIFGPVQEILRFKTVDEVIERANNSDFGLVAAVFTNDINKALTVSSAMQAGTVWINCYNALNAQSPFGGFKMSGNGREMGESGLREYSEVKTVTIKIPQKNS
In words: Inhibition of N-terminal His6-tagged recombinant chick RALDH2 expressed in Escherichia coli BL21(DE3) cells using RAL as substrate measured after 30 mins in presence of NADH by Morrison's plot analysis. Summed up:
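Ki obtained by fitting the Morrison tight-binding equation to the 20-min pre-incubation retinaldehyde/NADH fluorescence inhibition data. Inputs were enzyme concentration (RALDH1 0.358, RALDH2 0.091, RALDH3 0.355, hRALDH2 0.176 μM), substrate concentration and Km. Triplicates from 3–5 independent experiments.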

Test [2] deals with T2, Retinal dehydrogenase 2 (Gallus gallus) (UniProt O93344).
T2 sequence (whole entry): T1 sequence (O93344 whole entry)
Kind of test: Inhibition of N-terminal His6-tagged recombinant chick RALDH2 expressed in Escherichia coli BL21(DE3) cells at 250 nM using RAL as substrate assessed as remaining activity preincubated for 20 mins followed by all-trans-retinaldehyde and substrate addition measured after 30 mins in presence of NAD+ by fluorescence assay. The gist of the method: (§1)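 Chick RALDH2 (91 nM) pre-incubated with 250 nM inhibitor for 0–80 min at 37°C, alone or with 250 μM retinaldehyde or 250 μM NAD+. Reaction then started with the missing substrate and/or cofactor (250 μM retinaldehyde, 4 mM NAD), 30 min at 37°C. Fluorimetric NADH; % activity remaining. Triplicates.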

For test [3], the target named is T2, Retinal dehydrogenase 2 (Gallus gallus). Kind of test: Inhibition of N-terminal His6-tagged recombinant chick RALDH2 expressed in Escherichia coli BL21(DE3) cells at 250 nM using RAL as substrate assessed as remaining activity preincubated for 40 mins followed by all-trans-retinaldehyde and substrate addition measured after 30 mins in presence of NAD+ by fluorescence assay. The gist of the method: as §1

For test [4] the target is unchanged. Kind of test: Inhibition of RALDH2 in living intact choroid isolated from 4 day recovering chick eyes assessed as inhibition of ATRA synthesis at 1 uM after 24 hrs in presence of […].
Test [5] is filed under the species Gallus gallus. In words: Inhibition of N-terminal His6-tagged recombinant chick RALDH3 expressed in Escherichia coli BL21(DE3) cells at 100 nM using RAL as substrate assessed as Vmax preincubated for 20 mins followed by substrate addition and measured after 30 mins in presence of NADH by fluorescence assay (reference value: 107.3 +/- 15.97 pmol/microM/min).
For test [6], the species on record is Gallus gallus. Kind of test: Inhibition of N-terminal His6-tagged recombinant chick RALDH3 expressed in Escherichia coli BL21(DE3) cells at 500 nM using RAL as substrate assessed as Vmax preincubated for 20 mins followed by substrate addition and measured after 30 mins in presence of NADH by fluorescence assay (reference value: 107.3 +/- 15.97 pmol/microM/min).

In test [7] the target is T3, Aldehyde dehydrogenase 1A1 (Gallus gallus) (UniProt P27463).
T3 sequence (whole entry): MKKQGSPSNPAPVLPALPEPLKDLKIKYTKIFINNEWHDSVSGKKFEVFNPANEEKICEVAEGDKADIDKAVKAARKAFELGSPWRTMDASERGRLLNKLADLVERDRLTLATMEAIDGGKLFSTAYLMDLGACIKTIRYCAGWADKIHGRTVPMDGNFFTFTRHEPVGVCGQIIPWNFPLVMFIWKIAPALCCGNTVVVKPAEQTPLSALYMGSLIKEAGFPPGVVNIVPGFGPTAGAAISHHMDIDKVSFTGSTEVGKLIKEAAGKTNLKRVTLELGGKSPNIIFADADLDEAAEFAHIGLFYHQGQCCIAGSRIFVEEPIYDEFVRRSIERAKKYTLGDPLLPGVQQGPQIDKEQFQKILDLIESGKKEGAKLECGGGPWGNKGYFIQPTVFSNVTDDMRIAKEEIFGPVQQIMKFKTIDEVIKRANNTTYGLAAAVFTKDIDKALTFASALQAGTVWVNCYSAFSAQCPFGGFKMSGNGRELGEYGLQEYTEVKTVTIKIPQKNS
Kind of test: Irreversible inhibition of N-terminal His6-tagged recombinant chick RALDH1 expressed in Escherichia coli BL21(DE3) cells using RAL as substrate assessed as reduction in enzyme Vmzx preincubated for 20 mins followed by substrate addition and measured after 30 mins in presence of NADH by fluorescence assay.

For test [8], the target named is T2, Retinal dehydrogenase 2 (Gallus gallus). Kind of test: Inhibition of chick RALDH2 expressed in doxycycline-inducible HEK293 cells assessed as inhibition of ATRA synthesis at 0.5 uM after 24 hrs in presence of […].

For the molecule `CC1=C(/C=C/C(C)=C/C=C/C(C)=C/C(=O)C(Cl)Cl)C(C)(C)CCC1`, the Ki in test [1] worked out at 5.1 nM. The Activity in test [2] was 27.8%; in test [3], 16.3%. Moreover, the values for the inhibition in test [4] and in test [8] were 42% and 47%, respectively. Besides, the results for the Vmax in test [5] and in test [6] were 68.4 pmol/µM/min and 21.6 pmol/µM/min, respectively. In addition, the inhibition result in test [7] was “Active”.

Source of the values: ChEMBL document CHEMBL4261642, “Design, synthesis, and ex vivo evaluation of a selective inhibitor for retinaldehyde dehydrogenase enzymes” (Bioorg Med Chem, 2018).
